According to ChEMBL document CHEMBL3232963, “Discovery of a potent and selective α3β4 nicotinic acetylcholine receptor antagonist from an α-conotoxin synthetic combinatorial library” (J Med Chem, 2014):
Active and inactive are the calls of the source. The rule behind the calls is not given here. Numbered stars: 1 amine (or outer) side, 2 acyl side, 3 side chain; on linkers, the order of the positions; unused ones are H or OH. Bridge positions count the residues as written; N and C are the ends. Square brackets hold non-standard residues; d marks the D form. Peptide text beside a SMILES is read from it. X1 = O=C([C@H](CC1C=Nc2ccccc21)N[*:1])[*:2]; Nle = CCCC[C@H](N)C(=O)O; Nva = CCC[C@H](N)C(=O)O; Abu = CC[C@H](N)C(=O)O

Columns and labels:
Type in all cases: cell-based
[1] = biological target: Neuronal acetylcholine receptor subunit alpha-7 (Homo sapiens) (UniProt P36544); assay: Inhibition of alpha7 nAChR (unknown origin) expressed in Xenopus laevis oocytes assessed as inhibition of acetylcholine-evoked current at 10 uM by voltage clamp technique
Chain of Neuronal acetylcholine receptor subunit alpha-7 (Homo sapiens) (P36544 whole entry): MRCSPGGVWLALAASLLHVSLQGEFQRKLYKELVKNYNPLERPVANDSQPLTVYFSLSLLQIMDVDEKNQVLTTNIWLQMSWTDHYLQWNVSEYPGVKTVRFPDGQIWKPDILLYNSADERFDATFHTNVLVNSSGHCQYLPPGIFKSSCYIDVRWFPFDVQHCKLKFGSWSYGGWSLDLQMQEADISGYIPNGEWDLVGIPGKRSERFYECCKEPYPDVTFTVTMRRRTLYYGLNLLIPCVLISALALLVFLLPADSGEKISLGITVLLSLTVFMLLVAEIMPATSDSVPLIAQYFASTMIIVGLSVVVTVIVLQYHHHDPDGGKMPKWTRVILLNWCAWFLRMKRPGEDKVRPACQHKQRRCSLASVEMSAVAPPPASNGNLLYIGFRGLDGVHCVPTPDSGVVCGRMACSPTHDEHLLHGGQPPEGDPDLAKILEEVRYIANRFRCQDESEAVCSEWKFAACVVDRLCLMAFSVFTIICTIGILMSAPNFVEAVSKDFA

[2] = biological target: Neuronal acetylcholine receptor; alpha3/beta4 (Rattus norvegicus) (UniProt P04757+P12392); assay: Antagonist activity at rat alpha3beta4 nAChR expressed in HEK293 cells assessed as inhibition of epibatadine-induced effect at 10 uM after 30 mins by fluorescent membrane potential assay relative to mecamylamine
Procedure, shortened: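 Rat α3β4 nAChR stably expressed in HEK293 cells; crude, SPE-desalted individual peptides tested at 10 μM in HBSS with membrane potential blue dye, 30 min at 37 °C. Fluorescence change read after epibatidine (0.1 μM). Percent inhibition set against 10 μM mecamylamine taken as 100%.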

[3] = biological target: T1, Neuronal acetylcholine receptor; alpha3/beta4 (Rattus norvegicus, UniProt P04757+P12392); assay: Antagonist activity at rat alpha3beta4 nAChR expressed in HEK293 cells assessed as inhibition of epibatadine-induced effect after 30 mins by fluorescent membrane potential assay
T1 sequence (P04757 whole entry): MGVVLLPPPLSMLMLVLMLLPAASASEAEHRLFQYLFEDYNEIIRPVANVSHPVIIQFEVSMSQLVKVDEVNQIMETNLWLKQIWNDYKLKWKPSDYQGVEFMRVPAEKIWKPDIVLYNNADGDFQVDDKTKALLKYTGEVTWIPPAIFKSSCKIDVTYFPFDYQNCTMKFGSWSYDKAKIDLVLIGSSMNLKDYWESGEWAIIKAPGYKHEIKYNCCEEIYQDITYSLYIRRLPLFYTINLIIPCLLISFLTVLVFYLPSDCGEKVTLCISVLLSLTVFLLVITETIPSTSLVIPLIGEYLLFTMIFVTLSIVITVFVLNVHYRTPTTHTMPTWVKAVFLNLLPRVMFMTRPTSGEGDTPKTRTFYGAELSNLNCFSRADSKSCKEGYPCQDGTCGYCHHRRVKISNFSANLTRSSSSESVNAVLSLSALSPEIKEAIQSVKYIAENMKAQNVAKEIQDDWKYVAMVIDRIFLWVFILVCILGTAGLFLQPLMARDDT
T1 sequence (P12392 whole entry): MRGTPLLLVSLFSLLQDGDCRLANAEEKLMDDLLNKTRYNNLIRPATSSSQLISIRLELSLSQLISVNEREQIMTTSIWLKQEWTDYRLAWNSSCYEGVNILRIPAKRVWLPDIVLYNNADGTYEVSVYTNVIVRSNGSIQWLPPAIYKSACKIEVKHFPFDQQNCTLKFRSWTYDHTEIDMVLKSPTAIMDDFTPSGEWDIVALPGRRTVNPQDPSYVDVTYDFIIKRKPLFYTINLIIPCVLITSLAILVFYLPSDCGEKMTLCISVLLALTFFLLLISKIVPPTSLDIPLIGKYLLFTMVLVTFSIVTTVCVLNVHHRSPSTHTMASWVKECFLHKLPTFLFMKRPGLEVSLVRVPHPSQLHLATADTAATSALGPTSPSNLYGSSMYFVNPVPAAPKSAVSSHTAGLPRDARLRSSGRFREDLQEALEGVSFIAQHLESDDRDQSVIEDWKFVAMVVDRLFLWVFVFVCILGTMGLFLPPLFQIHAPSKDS
Procedure, shortened: (§1)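 Stably transfected HEK293 lines (KXα3β4R2, KXα3β2R2, KXα4β2R2; rat subunits) grown in DMEM/10% FBS with G-418, plated 24 h before assay. Cells washed with HBSS, peptide added, then membrane potential blue dye, 30 min at 37 °C. Fluorescence (ex 565/em 530 nm) read up to 60 s after epibatidine to 0.1 μM. IC50 from maximal responses across concentrations; n = 4.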

[4] = biological target: Neuronal acetylcholine receptor; alpha3/beta2 (Rattus norvegicus, UniProt P04757+P12390); assay: Antagonist activity at rat alpha3beta2 nAChR expressed in HEK293 cells assessed as inhibition of epibatadine-induced effect after 30 mins by fluorescent membrane potential assay; procedure, shortened: as §1
Chain of Neuronal acetylcholine receptor; alpha3/beta2 (P04757 whole entry): as the sequence (P04757 whole entry) above
Chain of Neuronal acetylcholine receptor; alpha3/beta2 (P12390 whole entry): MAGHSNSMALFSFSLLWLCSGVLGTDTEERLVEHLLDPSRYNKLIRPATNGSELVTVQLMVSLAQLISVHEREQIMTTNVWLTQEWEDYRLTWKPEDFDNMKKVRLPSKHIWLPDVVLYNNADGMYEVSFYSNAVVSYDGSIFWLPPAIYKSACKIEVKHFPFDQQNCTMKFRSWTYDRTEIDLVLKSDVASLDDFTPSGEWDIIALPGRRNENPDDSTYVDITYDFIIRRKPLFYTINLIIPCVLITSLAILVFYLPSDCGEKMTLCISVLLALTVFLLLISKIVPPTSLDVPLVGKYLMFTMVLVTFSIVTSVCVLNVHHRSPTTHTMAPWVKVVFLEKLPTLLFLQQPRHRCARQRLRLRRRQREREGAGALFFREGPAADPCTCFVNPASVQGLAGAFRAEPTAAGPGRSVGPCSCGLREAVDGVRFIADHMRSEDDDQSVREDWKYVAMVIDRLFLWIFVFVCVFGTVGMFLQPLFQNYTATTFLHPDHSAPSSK

[5] = biological target: T1, Neuronal acetylcholine receptor; alpha3/beta4; assay: Displacement of [3H]epibatadine from rat alpha3beta4 nAChR expressed in HEK293 cells after 2 hrs by betaplate counting analysis
Procedure, shortened: (§2)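 Membranes from HEK293 cells stably expressing α3β4 or α4β2 nAChR, homogenised in 50 mM Tris pH 7.4 and washed by centrifugation. Incubated 2 h at room temperature with peptide and 0.31 nM [3H]epibatidine; filtered on PEI-soaked glass fibre, counted. Nonspecific binding with 0.1 μM unlabeled epibatidine. Ki by Cheng–Prusoff from IC50.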

[6] = biological target: Neuronal acetylcholine receptor; alpha4/beta2 (Rattus norvegicus, UniProt P09483+P12390); assay: Antagonist activity at rat alpha4beta2 nAChR expressed in HEK293 cells assessed as inhibition of epibatadine-induced effect after 30 mins by fluorescent membrane potential assay; procedure, shortened: as §1
Chain of Neuronal acetylcholine receptor; alpha4/beta2 (P09483 whole entry): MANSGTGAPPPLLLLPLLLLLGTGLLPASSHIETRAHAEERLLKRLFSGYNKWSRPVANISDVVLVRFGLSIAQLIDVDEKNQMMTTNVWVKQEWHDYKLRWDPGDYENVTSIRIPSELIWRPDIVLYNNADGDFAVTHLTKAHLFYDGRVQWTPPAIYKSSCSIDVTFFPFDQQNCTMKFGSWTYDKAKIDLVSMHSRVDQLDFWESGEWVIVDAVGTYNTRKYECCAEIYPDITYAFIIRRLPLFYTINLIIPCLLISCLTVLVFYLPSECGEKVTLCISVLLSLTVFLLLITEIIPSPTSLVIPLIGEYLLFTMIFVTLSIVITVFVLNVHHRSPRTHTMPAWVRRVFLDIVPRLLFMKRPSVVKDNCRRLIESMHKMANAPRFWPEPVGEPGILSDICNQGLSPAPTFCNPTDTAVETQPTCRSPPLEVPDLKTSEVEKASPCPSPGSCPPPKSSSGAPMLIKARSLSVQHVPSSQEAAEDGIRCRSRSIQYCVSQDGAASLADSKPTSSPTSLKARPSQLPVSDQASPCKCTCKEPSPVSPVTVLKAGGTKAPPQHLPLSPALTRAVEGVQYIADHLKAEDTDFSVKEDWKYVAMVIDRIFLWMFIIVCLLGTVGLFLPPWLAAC
Chain of Neuronal acetylcholine receptor; alpha4/beta2 (P12390 whole entry): as the sequence (P12390 whole entry) above

[7] = biological target: Neuronal acetylcholine receptor; alpha4/beta2 (Rattus norvegicus) (UniProt P09483+P12390); assay: Displacement of [3H]epibatadine from rat alpha4beta2 nAChR expressed in HEK293 cells up to 10 uM after 2 hrs by betaplate counting analysis; procedure, shortened: as §2

Structure (SMILES) | inhibition [1] | inhibition [2] [%] | IC50 [3] [nM] | IC50 [4] [nM] | Ki [5] [nM] | IC50 [6] [nM] | Activity [7]
CCCC[C@@H]1NC(=O)[C@H](CO)NC(=O)[C@@H]2CSSC[C@@H](C(=O)O)NC(=O)[C@H](Cc3ccc(O)cc3)NC(=O)[C@H](CCC)NC(=O)[C@H](CC)NC(=O)[C@H](Cc3ccccc3)NC(=O)[C@H](CSSC[C@H](NC(=O)CN)C(=O)N2)NC(=O)[C@H](CC)NC(=O)[C@@H]2CCCN2C1=O (H-GCCS[Nle]P[Abu]CF[Abu][Nva]YC-OH; disulfide 2-8, 3-13) | inactive | 104 | 320 | > 10000 | 980 | > 10000 | inactive
CCCC[C@@H]1NC(=O)[C@H](CC)NC(=O)[C@H](Cc2ccccc2)NC(=O)[C@@H]2CSSC[C@H](NC(=O)CN)C(=O)N[C@@H](CSSC[C@@H](C(=O)O)NC(=O)[C@H](Cc3ccc(O)cc3)NC1=O)C(=O)N[C@@H](CO)C(=O)N[C@@H](CCCC)C(=O)N1CCC[C@H]1C(=O)N[C@@H](CC)C(=O)N2 (H-GCCS[Nle]P[Abu]CF[Abu][Nle]YC-OH; disulfide 2-8, 3-13) | – | 106 | 310 | > 10000 | – | > 10000 | –
CCCC[C@@H]1NC(=O)[C@H](CC)NC(=O)[C@H](Cc2ccccc2)NC(=O)[C@@H]2CSSC[C@H](NC(=O)CN)C(=O)N[C@@H](CSSC[C@@H](C(=O)O)NC(=O)[C@H](Cc3ccc(O)cc3)NC1=O)C(=O)N[C@@H](CO)C(=O)N[C@@H](CCCC)C(=O)N1CCC[C@H]1C(=O)N1CCC[C@H]1C(=O)N2 (H-GCCS[Nle]PPCF[Abu][Nle]YC-OH; disulfide 2-8, 3-13) | – | 107 | 397 | > 10000 | – | > 10000 | –
CCCC[C@@H]1NC(=O)[C@H](CC)NC(=O)[C@H]([C@H](C)CC)NC(=O)[C@@H]2CSSC[C@H](NC(=O)CN)C(=O)N[C@@H](CSSC[C@@H](C(=O)O)NC(=O)[C@H](Cc3ccc(O)cc3)NC1=O)C(=O)N[C@@H](CO)C(=O)N[C@@H](Cc1cnc[nH]1)C(=O)N1CCC[C@H]1C(=O)N[C@@H](CC)C(=O)N2 | – | 110 | 463 | > 10000 | – | > 10000 | –
CCCC[C@@H]1NC(=O)[C@H](CC)NC(=O)[C@H](Cc2ccccc2)NC(=O)[C@@H]2CSSC[C@H](NC(=O)CN)C(=O)N[C@@H](CSSC[C@@H](C(=O)O)NC(=O)[C@H](Cc3ccc(O)cc3)NC1=O)C(=O)N[C@@H](CO)C(=O)N[C@@H](Cc1cnc[nH]1)C(=O)N1CCC[C@H]1C(=O)N1CCC[C@H]1C(=O)N2 (H-GCCSHPPCF[Abu][Nle]YC-OH; disulfide 2-8, 3-13) | – | 106 | 469 | > 10000 | – | > 10000 | –
CCCC[C@@H]1NC(=O)[C@H](CC)NC(=O)[C@H](Cc2ccccc2)NC(=O)[C@@H]2CSSC[C@H](NC(=O)CN)C(=O)N[C@@H](CSSC[C@@H](C(=O)O)NC(=O)[C@H](Cc3ccc(O)cc3)NC1=O)C(=O)N[C@@H](CO)C(=O)N[C@@H](Cc1cnc[nH]1)C(=O)N1CCC[C@H]1C(=O)N[C@@H](CC)C(=O)N2 (H-GCCSHP[Abu]CF[Abu][Nle]YC-OH; disulfide 2-8, 3-13) | – | 110 | 307 | > 10000 | – | > 10000 | –
CCCC[C@@H]1NC(=O)[C@H](Cc2c[nH]c3ccccc23)NC(=O)[C@H](Cc2ccccc2)NC(=O)[C@@H]2CSSC[C@H](NC(=O)CN)C(=O)N[C@@H](CSSC[C@@H](C(=O)O)NC(=O)[C@H](Cc3ccc(O)cc3)NC1=O)C(=O)N[C@@H](CO)C(=O)N[C@@H](Cc1cnc[nH]1)C(=O)N1CCC[C@H]1C(=O)N[C@@H](CC)C(=O)N2 (H-GCCSHP[Abu]CFW[Nle]YC-OH; disulfide 2-8, 3-13) | – | 101 | 1730 | > 10000 | – | > 10000 | –
CCCC[C@@H]1NC(=O)[C@H](CO)NC(=O)[C@@H]2CSSC[C@@H](C(=O)O)NC(=O)[C@@H]3CCCN3C(=O)[C@H](CCC)NC(=O)[C@H](CC)NC(=O)[C@H]([C@H](C)CC)NC(=O)[C@H](CSSC[C@H](NC(=O)CN)C(=O)N2)NC(=O)[C@@H]2CCCN2C(=O)[C@@H]2CCCN2C1=O | – | 45.7 | – | – | – | – | –
CCCC[C@@H]1NC(=O)[C@H](CO)NC(=O)[C@@H]2CSSC[C@@H](C(=O)O)NC(=O)[C@@H]3CCCN3C(=O)[C@H](CCC)NC(=O)[C@H](Cc3c[nH]c4ccccc34)NC(=O)[C@H](Cc3ccccc3)NC(=O)[C@H](CSSC[C@H](NC(=O)CN)C(=O)N2)NC(=O)[C@H](CC)NC(=O)[C@@H]2CCCN2C1=O (H-GCCS[Nle]P[Abu]CFW[Nva]PC-OH; disulfide 2-8, 3-13) | – | 41.1 | – | – | – | – | –
CCCC[C@@H]1NC(=O)[C@H](Cc2c[nH]c3ccccc23)NC(=O)[C@H](Cc2ccccc2)NC(=O)[C@@H]2CSSC[C@H](NC(=O)CN)C(=O)N[C@@H](CSSC[C@@H](C(=O)O)NC(=O)[C@H](Cc3ccc(O)cc3)NC1=O)C(=O)N[C@@H](CO)C(=O)N[C@@H](CCCC)C(=O)N1CCC[C@H]1C(=O)N[C@@H](CC)C(=O)N2 (H-GCCS[Nle]P[Abu]CFW[Nle]YC-OH; disulfide 2-8, 3-13) | – | 76 | – | – | – | – | –
CCC[C@@H]1NC(=O)[C@H](CC)NC(=O)[C@H]([C@H](C)CC)NC(=O)[C@@H]2CSSC[C@H](NC(=O)CN)C(=O)N[C@@H](CSSC[C@@H](C(=O)O)NC(=O)[C@H](Cc3ccc(O)cc3)NC1=O)C(=O)N[C@@H](CO)C(=O)N[C@@H](Cc1cnc[nH]1)C(=O)N1CCC[C@H]1C(=O)N1CCC[C@H]1C(=O)N2 | – | 62.3 | – | – | – | – | –
CCCC[C@@H]1NC(=O)[C@H](CO)NC(=O)[C@@H]2CSSC[C@@H](C(=O)O)NC(=O)[C@@H]3CCCN3C(=O)[C@H](CCC)NC(=O)[C@H](Cc3c[nH]c4ccccc34)NC(=O)[C@H](Cc3ccccc3)NC(=O)[C@H](CSSC[C@H](NC(=O)CN)C(=O)N2)NC(=O)[C@@H]2CCCN2C(=O)[C@@H]2CCCN2C1=O (H-GCCS[Nle]PPCFW[Nva]PC-OH; disulfide 2-8, 3-13) | – | 37.1 | – | – | – | – | –
CCCC[C@@H]1NC(=O)[C@H](Cc2c[nH]c3ccccc23)NC(=O)[C@H]([C@H](C)CC)NC(=O)[C@@H]2CSSC[C@H](NC(=O)CN)C(=O)N[C@@H](CSSC[C@@H](C(=O)O)NC(=O)[C@@H]3CCCN3C1=O)C(=O)N[C@@H](CO)C(=O)N[C@@H](CCCC)C(=O)N1CCC[C@H]1C(=O)N1CCC[C@H]1C(=O)N2 | – | 6.3 | – | – | – | – | –
CCC[C@@H]1NC(=O)[C@H](Cc2c[nH]c3ccccc23)NC(=O)[C@H](Cc2ccccc2)NC(=O)[C@@H]2CSSC[C@H](NC(=O)CN)C(=O)N[C@@H](CSSC[C@@H](C(=O)O)NC(=O)[C@@H]3CCCN3C1=O)C(=O)N[C@@H](CO)C(=O)N[C@@H](Cc1cnc[nH]1)C(=O)N1CCC[C@H]1C(=O)N1CCC[C@H]1C(=O)N2 (H-GCCSHPPCFW[Nva]PC-OH; disulfide 2-8, 3-13) | – | 49 | – | – | – | – | –
CCCC[C@@H]1NC(=O)[C@H](CC2C=Nc3ccccc32)NC(=O)[C@H]([C@H](C)CC)NC(=O)[C@@H]2CSSC[C@H](NC(=O)CN)C(=O)N[C@@H](CSSC[C@@H](C(=O)O)NC(=O)[C@@H]3CCCN3C1=O)C(=O)N[C@@H](CO)C(=O)N[C@@H](Cc1cnc[nH]1)C(=O)N1CCC[C@H]1C(=O)N[C@@H](CC)C(=O)N2 (stereo not given in full) | – | 15.4 | – | – | – | – | –
CCCC[C@@H]1NC(=O)[C@H](CC)NC(=O)[C@H]([C@H](C)CC)NC(=O)[C@@H]2CSSC[C@H](NC(=O)CN)C(=O)N[C@@H](CSSC[C@@H](C(=O)O)NC(=O)[C@H](Cc3ccc(O)cc3)NC1=O)C(=O)N[C@@H](CO)C(=O)N[C@@H](Cc1cnc[nH]1)C(=O)N1CCC[C@H]1C(=O)N1CCC[C@H]1C(=O)N2 | – | 67.2 | – | – | – | – | –
CCCC[C@@H]1NC(=O)[C@H](CC2C=Nc3ccccc32)NC(=O)[C@H](Cc2ccccc2)NC(=O)[C@@H]2CSSC[C@H](NC(=O)CN)C(=O)N[C@@H](CSSC[C@@H](C(=O)O)NC(=O)[C@@H]3CCCN3C1=O)C(=O)N[C@@H](CO)C(=O)N[C@@H](CCCC)C(=O)N1CCC[C@H]1C(=O)N[C@@H](CC)C(=O)N2 (stereo not given in full) (H-GCCS[Nle]P[Abu]CF[X1][Nle]PC-OH; disulfide 2-8, 3-13) | – | 22.1 | – | – | – | – | –
CCC[C@@H]1NC(=O)[C@H](CC)NC(=O)[C@H]([C@H](C)CC)NC(=O)[C@@H]2CSSC[C@H](NC(=O)CN)C(=O)N[C@@H](CSSC[C@@H](C(=O)O)NC(=O)[C@H](Cc3ccc(O)cc3)NC1=O)C(=O)N[C@@H](CO)C(=O)N[C@@H](Cc1cnc[nH]1)C(=O)N1CCC[C@H]1C(=O)N[C@@H](CC)C(=O)N2 | – | 84.5 | 1930 | > 10000 | – | > 10000 | –
